Source: ChEMBL document CHEMBL1126195, “A new, general synthetic route to multidentate N,S ligands for use in technetium-99m radiopharmaceuticals. Preparation of diamido disulfur, diamino dithiol, and tripodal N3S3 prototypes. Comparative biodistributions of [99mTcvO-DADS]- analogues which contain 5,5,5- and 5,7,5-membered chelate ring …” (J Med Chem, 1992)

Assays:
Rattus norvegicus [1] = species on record: Rattus norvegicus; assay: Biodistribution was reported in rat liver after 15 min.; assay type: ADME, organism-based; details: in vivo, 0.25 h
In short: (§1)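 Female Sprague-Dawley rats (~200 g average, n = 3 per time point) were anesthetized with Metofane. They received 0.2 mL of 99mTc complex (50 µCi) by jugular vein injection. Rats were killed by cervical dislocation at early times or CO2 at later times. Blood (1 mL), brain, heart, a liver sample and one kidney were weighed and gamma-counted (100-150 keV) against standards. Values are average % injected dose/organ.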

Rattus norvegicus [2] = species on record: Rattus norvegicus; assay: Biodistribution was reported in rat blood after 1 min.; assay type: ADME, organism-based; details: in vivo; in short: as §1
Rattus norvegicus [3] = species on record: Rattus norvegicus; assay: Biodistribution was reported in rat brain after 60 min.; assay type: ADME, organism-based; details: in vivo, 1 h; in short: as §1
Rattus norvegicus [4] = species on record: Rattus norvegicus; assay: Biodistribution was reported in rat kidney after 60 min.; assay type: ADME, organism-based; details: in vivo, 1 h; in short: as §1
Rattus norvegicus [5] = species on record: Rattus norvegicus; assay: Biodistribution was reported in rat heart after 5 min.; assay type: ADME, organism-based; details: in vivo; in short: as §1
Rattus norvegicus [6] = species on record: Rattus norvegicus; assay: Biodistribution was reported in rat heart after 60 min.; assay type: ADME, organism-based; details: in vivo, 1 h; in short: as §1
Rattus norvegicus [7] = species on record: Rattus norvegicus; assay: Biodistribution was reported in rat liver after 30 min.; assay type: ADME, organism-based; details: in vivo, 0.5 h; in short: as §1
Rattus norvegicus [8] = species on record: Rattus norvegicus; assay: Biodistribution was reported in rat heart after 15 min.; assay type: ADME, organism-based; details: in vivo, 0.25 h; in short: as §1
Rattus norvegicus [9] = species on record: Rattus norvegicus; assay: Biodistribution was reported in rat liver after 1 min.; assay type: ADME, organism-based; details: in vivo; in short: as §1
Rattus norvegicus [10] = species on record: Rattus norvegicus; assay: Biodistribution was reported in rat kidney after 1 min.; assay type: ADME, organism-based; details: in vivo; in short: as §1
Rattus norvegicus [11] = species on record: Rattus norvegicus; assay: Biodistribution was reported in rat brain after 30 min.; assay type: ADME, organism-based; details: in vivo, 0.5 h; in short: as §1
Rattus norvegicus [12] = species on record: Rattus norvegicus; assay: Biodistribution was reported in rat heart after 30 min.; assay type: ADME, organism-based; details: in vivo, 0.5 h; in short: as §1
Rattus norvegicus [13] = species on record: Rattus norvegicus; assay: Biodistribution was reported in rat blood after 5 min.; assay type: ADME, organism-based; details: in vivo; in short: as §1
Rattus norvegicus [14] = species on record: Rattus norvegicus; assay: Biodistribution was reported in rat kidney after 5 min.; assay type: ADME, organism-based; details: in vivo; in short: as §1
Rattus norvegicus [15] = species on record: Rattus norvegicus; assay: Biodistribution was reported in rat blood after 30 min.; assay type: ADME, organism-based; details: in vivo, 0.5 h; in short: as §1
Rattus norvegicus [16] = species on record: Rattus norvegicus; assay: Biodistribution was reported in rat heart after 1 min.; assay type: ADME, organism-based; details: in vivo; in short: as §1
Rattus norvegicus [17] = species on record: Rattus norvegicus; assay: Biodistribution was reported in rat brain after 1 min.; assay type: ADME, organism-based; details: in vivo; in short: as §1
Rattus norvegicus [18] = species on record: Rattus norvegicus; assay: Biodistribution was reported in rat kidney after 15 min.; assay type: ADME, organism-based; details: in vivo, 0.25 h; in short: as §1
Rattus norvegicus [19] = species on record: Rattus norvegicus; assay: Biodistribution was reported in rat kidney after 30 min.; assay type: ADME, organism-based; details: in vivo, 0.5 h; in short: as §1
Rattus norvegicus [20] = species on record: Rattus norvegicus; assay: Biodistribution was reported in rat blood after 15 min.; assay type: ADME, organism-based; details: in vivo, 0.25 h; in short: as §1
Rattus norvegicus [21] = species on record: Rattus norvegicus; assay: Biodistribution was reported in rat blood after 60 min.; assay type: ADME, organism-based; details: in vivo, 1 h; in short: as §1
Rattus norvegicus [22] = species on record: Rattus norvegicus; assay: Biodistribution was reported in rat liver after 5 min.; details: in vivo
Rattus norvegicus [23] = species on record: Rattus norvegicus; assay: Biodistribution was reported in rat brain after 5 min.; assay type: ADME, organism-based; details: in vivo; in short: as §1
Rattus norvegicus [24] = species on record: Rattus norvegicus; assay: Biodistribution was reported in rat brain after 15 min.; assay type: ADME, organism-based; details: in vivo, 0.25 h; in short: as §1
Rattus norvegicus [25] = species on record: Rattus norvegicus; assay: Biodistribution was reported in rat liver after 60 min.; assay type: ADME, organism-based; details: in vivo, 1 h; in short: as §1

Q: How did the Dose/organ (Rattus norvegicus [1]) turn out when `O=C(CSC(=O)c1ccccc1)NCC(c1ccccc1)C(CNC(=O)CSC(=O)c1ccccc1)c1ccccc1` (stereo not given) was run?
A: 71.36%

Q: And the Dose/organ (Rattus norvegicus [2])?
A: 24.64%

Q: What about the Dose/organ (Rattus norvegicus [3]) of the same compound?
A: 0%

Q: And the Dose/organ (Rattus norvegicus [4])?
A: 0.92%

Q: And the Dose/organ (Rattus norvegicus [5])?
A: 0.1%

Q: What about the Dose/organ (Rattus norvegicus [6]) of the same compound?
A: 0.03%

Q: What about the Dose/organ (Rattus norvegicus [7]) of the same compound?
A: 61.12%

Q: What about the Dose/organ (Rattus norvegicus [8]) of the same compound?
A: 0.1%

Q: And the Dose/organ (Rattus norvegicus [9])?
A: 66.32%

Q: And the Dose/organ (Rattus norvegicus [10])?
A: 2.2%

Q: What about the Dose/organ (Rattus norvegicus [11]) of the same compound?
A: 0.01%

Q: What about the Dose/organ (Rattus norvegicus [12]) of the same compound?
A: 0.04%

Q: And the Dose/organ (Rattus norvegicus [13])?
A: 5.18%

Q: What about the Dose/organ (Rattus norvegicus [14]) of the same compound?
A: 1.6%

Q: And the Dose/organ (Rattus norvegicus [15])?
A: 2.52%

Q: And the Dose/organ (Rattus norvegicus [16])?
A: 0.17%

Q: And the Dose/organ (Rattus norvegicus [17])?
A: 0.05%

Q: And the Dose/organ (Rattus norvegicus [18])?
A: 1.2%

Q: And the Dose/organ (Rattus norvegicus [19])?
A: 1%

Q: And the Dose/organ (Rattus norvegicus [20])?
A: 3.64%

Q: What about the Dose/organ (Rattus norvegicus [21]) of the same compound?
A: 2.1%

Q: What about the Dose/organ (Rattus norvegicus [22]) of the same compound?
A: 61.6%

Q: And the Dose/organ (Rattus norvegicus [23])?
A: 0.01%

Q: What about the Dose/organ (Rattus norvegicus [24]) of the same compound?
A: 0.01%

Q: What about the Dose/organ (Rattus norvegicus [25]) of the same compound?
A: 47.68%

Q: For `O=C(CSC(=O)c1ccccc1)NCCCCNC(=O)CSC(=O)c1ccccc1`, which Dose/organ (Rattus norvegicus [1]) is on record?
A: 3.84%

Q: And the Dose/organ (Rattus norvegicus [2])?
A: 31.08%

Q: What about the Dose/organ (Rattus norvegicus [3]) of the same compound?
A: 0%

Q: What about the Dose/organ (Rattus norvegicus [4]) of the same compound?
A: 1.14%

Q: And the Dose/organ (Rattus norvegicus [5])?
A: 0.18%

Q: And the Dose/organ (Rattus norvegicus [6])?
A: 0.01%

Q: What about the Dose/organ (Rattus norvegicus [7]) of the same compound?
A: 0.88%

Q: What about the Dose/organ (Rattus norvegicus [8]) of the same compound?
A: 0.08%

Q: What about the Dose/organ (Rattus norvegicus [9]) of the same compound?
A: 17.44%

Q: And the Dose/organ (Rattus norvegicus [10])?
A: 16.5%

Q: What about the Dose/organ (Rattus norvegicus [11]) of the same compound?
A: 0%

Q: What about the Dose/organ (Rattus norvegicus [12]) of the same compound?
A: 0.02%

Q: And the Dose/organ (Rattus norvegicus [13])?
A: 9.52%

Q: And the Dose/organ (Rattus norvegicus [14])?
A: 5.4%

Q: What about the Dose/organ (Rattus norvegicus [15]) of the same compound?
A: 0.98%

Q: And the Dose/organ (Rattus norvegicus [16])?
A: 0.38%

Q: What about the Dose/organ (Rattus norvegicus [17]) of the same compound?
A: 0.06%

Q: And the Dose/organ (Rattus norvegicus [18])?
A: 5.04%

Q: What about the Dose/organ (Rattus norvegicus [19]) of the same compound?
A: 1.92%

Q: And the Dose/organ (Rattus norvegicus [20])?
A: 4.62%

Q: And the Dose/organ (Rattus norvegicus [21])?
A: 0.56%

Q: And the Dose/organ (Rattus norvegicus [22])?
A: 6.96%

Q: What about the Dose/organ (Rattus norvegicus [23]) of the same compound?
A: 0.03%

Q: What about the Dose/organ (Rattus norvegicus [24]) of the same compound?
A: 0.01%

Q: And the Dose/organ (Rattus norvegicus [25])?
A: 0.56%
